Screening data: PubChem, several laboratories
ABCB1 inh: inhibitors of human ABCB1 transporter, ABCG2 counter-screen; CCRF-Adr cells, JC-1 efflux, flow cytometry; actives 0.067% (n = 190,000); P08183; inhibition, % at 6.6 µM; in the data active = inhibition above about 40%;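 also: 0% = vehicle and 100% = reference inhibitor; higher value means more JC-1 retained so stronger ABCB1 efflux block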
Lmaj promast: Leishmania major promastigote growth inhibition. Leishmania major promastigotes, resazurin fluorescence viability. inhibition, % at 10 µM. AID 1063. actives 9% (n = 200,000);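 also: promastigotes grown with compound for 44 hours at 28 °C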
ABCG2 inh: human ABCG2 inhibition, ABCB1 as counter-screen; inhibition, % at 6.6 µM; actives 0.1% (n = 190,000); IgMXP3 cells, JC-1 efflux, flow cytometry;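 active = inhibition above 80%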;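 also: 0% = DMSO and 100% = nicardipine control wells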
Target sequence (Q9UNQ0 whole entry, looked up): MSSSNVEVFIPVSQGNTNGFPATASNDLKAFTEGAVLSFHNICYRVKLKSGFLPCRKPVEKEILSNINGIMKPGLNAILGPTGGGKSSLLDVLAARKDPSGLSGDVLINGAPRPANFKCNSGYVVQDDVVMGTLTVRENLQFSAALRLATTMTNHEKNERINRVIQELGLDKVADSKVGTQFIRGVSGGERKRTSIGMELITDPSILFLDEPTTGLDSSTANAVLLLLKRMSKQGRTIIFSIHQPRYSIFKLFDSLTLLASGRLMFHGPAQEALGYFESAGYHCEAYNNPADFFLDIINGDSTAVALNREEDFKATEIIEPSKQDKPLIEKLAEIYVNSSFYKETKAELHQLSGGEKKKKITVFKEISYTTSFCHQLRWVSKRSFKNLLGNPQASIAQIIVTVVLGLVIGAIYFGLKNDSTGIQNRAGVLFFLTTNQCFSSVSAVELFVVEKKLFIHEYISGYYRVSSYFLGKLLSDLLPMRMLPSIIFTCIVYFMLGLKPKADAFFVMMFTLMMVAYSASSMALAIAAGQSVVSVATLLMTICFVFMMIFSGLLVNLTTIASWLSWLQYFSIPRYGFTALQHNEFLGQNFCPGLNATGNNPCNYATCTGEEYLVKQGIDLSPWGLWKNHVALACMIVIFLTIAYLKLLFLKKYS
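Assay system – ABCG2 IgMXP3 and barcoded ABCB1 CCRF-Adr cell mix · Input – 3 million cells/mL in well · Reagent – JC-1 fluorescent substrate · Compound – single test compound dose, 6.6 µM final · Timing – 10 min exposure at 25 °C with rotation, no wash · Detection – flow cytometry of retained JC-1 fluorescence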
Avidin fluor: avidin bead compound fluorescence profile | actives 0.38% (n = 220,000) | AID 1775 | Avidin beads, compound fluorescence 488/530 nm, flow cytometry; stronger effect = higher value | fluorescence (KMESF) at 10 µM; in the data active = fluorescence above about 47
GSH bead fluor: compound fluoresces at 488/530 nm on GSH beads. GSH beads flow cytometry, compound fluorescence 488/530 nm; stronger effect = higher value. fluorescence (KMESF) at 10 µM. actives 0.25% (n = 190,000); in the data active = fluorescence above about 89;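 also: glutathione beads carrying GST-tagged Bcl family fusion proteins plus one bare bead set; values are compound well signal with DMSO vehicle wells as background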
PKD1 inh: PKD1 (human) kinase inhibition. PKD1 kinase fluorescence polarization assay. inhibition, % (no concentration beside the values). actives 0.056% (n = 200,000)
* = called active by the depositor; · = no result shown. Only a selection was taken, and hits are over-represented in it overall. Rule as the data show it, unless noted: active = inhibition above about 50%; inactive = the rest.

SMILES | ABCB1 inh | Lmaj promast | ABCG2 inh | Avidin fluor | GSH bead fluor | PKD1 inh
O=C(CCCOc1ccccc1)N1CCc2ccccc2C1 | 0 | -5 | 0 | 9 | 35 | -5
CCOc1nc(-c2ccc(Cl)cc2)nc2ccccc12 | · | -1 | 1 | 3 | 12 | -1
O=C(CN1C(=O)NC2(CCc3ccccc3C2)C1=O)Nc1ccc(F)cc1 (configuration not stated) | 0 | -5 | 13 | 22 | 10 | -5
CCC(c1nnnn1C1CCCC1)N1CCN(Cc2ccccc2)CC1 (configuration not stated) | 0 | 81* | -7 | 8 | 22 | -2
CC1CN(CCOc2ccccc2-c2ccccc2)CC(C)O1 (configuration not stated) | 3 | 7 | 13 | 12 | 22 | -1
COc1ccccc1N1CCN(C(C)C(=O)Nc2ccc(S(=O)(=O)N3CCOCC3)cc2)CC1 (configuration not stated) | 0 | -3 | 0 | 20 | 11 | 0
CCC(C)NCCCOc1ccc(C)cc1OC (configuration not stated) | 1 | 1 | 12 | 9 | 16 | -8
OCCN1CCN(Cc2cc(Cl)c3cccnc3c2O)CC1 | 0 | 100* | 2 | 4 | 44 | 2
O=C(NNC(=O)[C@H]1CC=CC[C@H]1C(=O)O)c1ccc(Cl)cc1Cl | 0 | -12 | 1 | 13 | 14 | 5
COc1ccc(-c2[nH]ncc2/C=C(/C#N)C(=O)NC2CCCCC2)cc1 | 13 | 66* | 24 | 5 | 36 | 2
c1ccc2sc(Sc3ncnc4sccc34)nc2c1 | 0 | 69* | 8 | 12 | 6 | -8
COC(=O)c1ccc(CSc2nnc(C)n2N)o1 | 0 | -3 | 2 | 14 | 10 | 9
CCCN1CCC(=NNc2ccc(S(=O)(=O)N(CC)CC)cc2[N+](=O)[O-])CC1 | 0 | 100* | 1 | 12 | 12 | 2
Cc1cc(C)cc(NC(=S)NCC2CCN(C(C)c3ccccc3)C2)c1 (configuration not stated) | 1 | 72* | 3 | 8 | 13 | -1
COc1ccc(/C=N/Nc2cc(C)nc(-n3nc(C)cc3C)n2)c(OC)c1 | 0 | 99* | 0 | 12 | 9 | 22
COc1ccc(NC(=S)N(Cc2cccnc2)Cc2cc3cc(OC)c(OC)cc3[nH]c2=O)cc1 | 1 | -3 | 2 | 8 | 16 | 0
COc1ccc(/C=C/C(=O)NCCSCc2ccco2)cc1OC | · | · | · | 9 | · | ·
CCOc1ccc(S(=O)(=O)NCCN2CCOCC2)c2ccccc12 | 0 | 96* | 1 | 28 | 14 | -5
CCOC(=O)C1=CSC2=NS(=O)(=O)CCN12 | 0 | -3 | 0 | 8 | 20 | 8
CCc1ccc(C(=O)N/N=C/c2cccc3ccccc23)nc1 | -1 | 21 | -3 | 8 | 14 | -13
CC(=O)c1c(C)[nH]c(C(=O)COC(=O)c2cc(S(=O)(=O)N(C)c3ccccc3)ccc2Cl)c1C | 2 | 8 | 7 | 13 | 5 | -4
COC(=O)c1c(NC(=O)CSc2ccccc2N)sc(C)c1C | 1 | 6 | 9 | 9 | 27 | 5
O=C(CSCc1ccc(Cl)cc1)Nc1ccc(S(=O)(=O)N2CCOCC2)cc1 | 1 | 88* | 4 | 16 | 12 | -14
CC1CN(CCCOc2ccccc2[N+](=O)[O-])CC(C)O1 (configuration not stated) | 0 | 90* | 0 | 8 | 13 | 10
Cc1cc(C)c(C#N)c(N2CCN(Cc3ccccc3)CC2)n1 | 1 | 17 | 3 | 12 | 51 | -1
SMILES | ABCB1 inh | Lmaj promast | ABCG2 inh | Avidin fluor | GSH bead fluor | PKD1 inh
Cc1ccnc(N2C(=O)CSC2c2ccc(Cl)cc2)c1 (configuration not stated) | 3 | -3 | 18 | 5 | 14 | 2
CSCCC(NS(=O)(=O)c1c(Cl)cccc1Cl)C(=O)O (configuration not stated) | 0 | 4 | 0 | 8 | 18 | -3
O=S(=O)(Nc1nc2ccccc2nc1Nc1ccc2c(c1)OCO2)c1ccc(F)cc1 | 0 | 1 | 1 | 11 | 11 | 8
CCN(Cc1ccccc1)c1ccc(/C=N/N=C(N)N)cc1 | 1 | 100* | 1 | 3 | 6 | -5
Cn1nc2c3ccccc3n(Cc3ccccc3)c2nc1=S | · | · | · | 8 | · | ·
O=C1OC(OC2CCCCC2)(c2ccccc2)c2ccccc21 (configuration not stated) | 0 | 5 | 1 | 35 | 20 | 6
COc1ccc(-n2c(C)nc3sc4c(c3c2=O)CCC4)cc1 | 0 | -2 | 4 | 7 | 70 | -6
CCO[C@@H]1OC(C(=O)NCc2ccccc2)=C[C@H](c2csc3ccccc23)[C@H]1CCCO | 4 | 34 | 6 | 6 | 18 | 0
CCN1CCCC1CNC(=O)c1cn(CC)c2ccc(S(=O)(=O)N3CCCCCC3)cc2c1=O (configuration not stated) | 0 | 6 | 2 | 22 | 15 | -8
CCOCCCNCc1ccc(OCc2ccccc2C)c(OC)c1 | 1 | 98* | -3 | 10 | 20 | 4
O=C(Nc1ccc2c(c1)OCO2)[C@@H]1[C@@H]2C(=O)N(C3CCCCC3)C(=O)[C@@H]2C2c3ccccc3C=CN21 (some centres not stated) | 0 | 20 | 0 | 8 | 237* | -4
COc1ccc(N(CC(=O)NCCC2=CCCCC2)S(=O)(=O)c2ccc(C)cc2)cc1 | 6 | 2 | 11 | 9 | 17 | -2
COc1ccc(CNc2ccc(Br)cc2)cc1 | 0 | 99* | 0 | 9 | 13 | -6
CCc1cccc(C)c1NC(=O)c1ccc(CN2CCc3ccccc3C2)cc1 | 1 | 66* | 3 | 0 | 7 | -11
Cc1ccc(-c2cc(C(F)(F)F)n3nc(C(=O)NCCCn4ccnc4)cc3n2)cc1C | 1 | 100* | 3 | 1 | 37 | -16
O=C(CCCN1C(=O)c2ccccc2C1=O)Nc1nnc(C2CC2)s1 | 0 | -10 | 1 | 24 | 19 | -5
Cc1cc(C)c(C(=O)Nc2ccc(Br)c(C(F)(F)F)c2)c(C)c1 | 0 | 98* | 6 | 13 | 6 | -13
CCN1CCN(c2c(/C=C3\SC(=S)N(Cc4ccco4)C3=O)c(C)c(C#N)c(=O)n2C)CC1 | · | · | · | 9 | · | ·
CCOC(=O)C(=Cc1ccc(-n2cncn2)cc1)C(=O)OCC | 0 | 77* | 1 | 10 | 16 | 9
COc1ccc(C(C(=O)NC2CCCCC2)N(C(=O)CCl)c2ccc(C)cc2)cc1 (configuration not stated) | 1 | 91* | 5 | 13 | 20 | -13
CC(C)c1cc(C(N)=O)c(NC(=O)c2cccc(COc3ccc(Cl)cc3)c2)s1 | 0 | 96* | 0 | 11 | 16 | 0
CCOc1ccc(S(=O)(=O)N2CCN(c3ccc(OC)cc3)CC2)c2cccnc12 | 1 | 16 | 3 | 8 | 13 | -3
C/C(=N\NC(=O)c1c(Br)c(C)nn1C)c1ccc(NC(=O)C(C)Oc2ccc(Cl)cc2C)cc1 (configuration not stated) | 0 | 98* | 2 | 8 | 14 | -4
CC1CC(C)CN(CCCn2c(=S)[nH]c3ccccc3c2=O)C1 (configuration not stated) | 1 | 89* | 2 | 5 | 45 | -5
O=C(O)CCCCCNC(=O)Cn1nnc2ccccc2c1=O | · | · | · | 8 | · | ·
CC(C)CNC(=S)NC1CC2CCC(C1)N2Cc1ccccc1 (configuration not stated) | 0 | 88* | 4 | 10 | 27 | 5
